Experimental data as given in paper PMC9939322 (Acta Pharmaceutica Sinica. B, 2022).
Ends that are not written are not given here.

Tested on: mice with DSS-induced acute colitis
Experiment: Treatment of DSS-induced acute colitis in mice
Format: in vivo, C57BL/6 J mice
Conditions: oral, daily, 7 days; Ac2-26 95.2 μg/kg; ATTN 35 mg/kg
Summary of the method: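 Acute colitis induced in C57BL/6 J mice by 3% (w/v) DSS in drinking water for 7 days. Colitis mice were randomized into 4 groups and dosed daily by oral gavage with one of: saline, free peptide, peptide-free carrier nanoparticles (35 mg/kg), or peptide-loaded nanoparticles (35 mg/kg). Peptide dose was 95.2 μg/kg in every peptide-containing formulation.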

Ac2-26: pro-resolving peptide Ac2-26, synthesized by ChinaPeptides Co., Ltd. (Ac-AMVSEFLKQAWFIENEEQEYVQTVK; UniProt P04083 2-26, looked up, fragment)
depletion of goblet cells (PAS staining): no beneficial effects
